Laboratory results taken from ChEMBL document CHEMBL6134787, “Fexinidazole optimization: enhancing anti-leishmanial profile, metabolic stability and hERG safety” (RSC Med Chem, 2024).

Test system: not listed separately
Experiment: Metabolic stability in rat liver S9 fraction assessed as compound remaining at 20 uM measured after 32 mins in presence of NADP and GSH by HPLC analysis
Assay type: ADME, subcellular
Settings: read-out: Stability
How it was run: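 Rat liver S9 (final 4 mg/mL) in 50 mM phosphate pH 7.4 with NADPH-regenerating system (0.3 mM NADP+, 5.3 mM glucose-6-phosphate, G6PDH), 10 mM MgCl2 and 5 mM EDTA. Pre-warmed 10 min at 37 °C, then 20 μM compound and 5.5 μM GSH added. Samples taken at 0, 16 and 32 min were quenched in ice-cold acetonitrile. HPLC (254/280 nm) peak area was expressed relative to 0 min.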

| Compound | remaining at 32 min, 20 µM [%] |
| --- | --- |
| Cn1c([N+](=O)[O-])cnc1COc1ccc([S+](C)[O-])cc1 (stereo not given) [FEXINIDAZOLE SULFOXIDE] | 100 |
| CSc1ccc(CCc2ncc([N+](=O)[O-])n2CCO)cc1 | 76.8 |
| C[S+]([O-])c1ccc(OCC2Cn3cc([N+](=O)[O-])nc3O2)cc1 (racemic) | 100 |

Test system: not listed separately
Experiment: Hepatotoxicity against human HepG2 cells assessed as reduction in cell viability at 125 uM incubated for 24 hrs by MTT assay
Assay type: toxicity, cell-based
Settings: hepg2, 24 h
How it was run: (§1)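 HEP-G2 cells in RPMI 1640 + 10% heat-inactivated FBS, penicillin/streptomycin. Seeded at 15 000/well and attached 24 h at 37 °C, 5% CO2. Compounds were serially diluted in DMSO, with 24 or 48 h exposure. MTT (2.5 mg/mL solution) was added for 4 h, formazan dissolved in DMSO and A570 read. Viability was background-corrected against DMSO-treated cell controls; mean ± SD, ≥3 experiments.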

| Compound | Activity [%] |
| --- | --- |
| C[S+]([O-])c1ccc(OCC2Cn3cc([N+](=O)[O-])nc3O2)cc1 (racemic) | 40.8 |

Test system: not listed separately
Experiment: Hepatotoxicity against mouse TAMH cells assessed as cell viability at 125 uM incubated for 48 hrs by MTT assay
Assay type: toxicity, cell-based
Settings: not given
How it was run: (§2)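 TAMH mouse liver cells in FCS-free DMEM/F12 with 5% PANEXIN NTA, 10 mM nicotinamide and gentamicin. Seeded at 20 000/well and attached 24 h at 37 °C, 5% CO2. DMSO-diluted compounds were applied for 24 or 48 h. MTT was added for 4 h, formazan dissolved in DMSO and A570 read. Viability was background-corrected and expressed relative to DMSO controls; mean ± SD, ≥3 experiments.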

| Compound | Activity |
| --- | --- |
| Cn1c([N+](=O)[O-])cnc1COc1ccc([S+](C)[O-])cc1 (stereo not given) [FEXINIDAZOLE SULFOXIDE] | Non-toxic |

Test system: not listed separately
Experiment: Metabolic stability in rat liver microsome assessed as compound remaining at 20 uM measured after 32 mins in presence of NADP and GSH by HPLC analysis
Assay type: ADME
Settings: liver microsomes, read-out: Stability
How it was run: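 Rat liver microsomes (final 2 mg/mL) in 50 mM phosphate pH 7.4 with 0.3 mM NADP+, 5.3 mM glucose-6-phosphate, G6PDH, 10 mM MgCl2 and 5 mM EDTA. 20 μM compound added at 37 °C. Aliquots at 0, 16 and 32 min were quenched in ice-cold acetonitrile and centrifuged. HPLC peak area at 254/280 nm was expressed relative to 0 min.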

| Compound | remaining at 32 min, 20 µM [%] |
| --- | --- |
| Cn1c([N+](=O)[O-])cnc1COc1ccc([S+](C)[O-])cc1 (stereo not given) [FEXINIDAZOLE SULFOXIDE] | 100 |
| CSc1ccc(CCc2ncc([N+](=O)[O-])n2CCO)cc1 | 20.5 |
| C[S+]([O-])c1ccc(OCC2Cn3cc([N+](=O)[O-])nc3O2)cc1 (racemic) | 100 |

Test system: Leishmania donovani
Experiment: Antileishmanial activity against miltefosine resistant Leishmania donovani HU3MILR40 promastigotes […] assessed as inhibition of parasite growth incubated for 72 hrs by automatic microtiter plate reader analysis
Assay type: functional, organism-based
Settings: not given
How it was run: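 Promastigote (free parasite) assay: Schneider's Drosophila medium with 4 mM glutamine, 25 μg mL−1 gentamicin, 10% heat-inactivated FBS, pH 6.9, 27 °C. 1.5 × 10^5 promastigotes per well exposed to a concentration series for 72 h at 27 °C.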

| Compound | IC50 [µM] |
| --- | --- |
| Cn1c([N+](=O)[O-])cnc1COc1ccc([S+](C)[O-])cc1 (stereo not given) [FEXINIDAZOLE SULFOXIDE] | 4.3 |
| CSc1ccc(CCc2ncc([N+](=O)[O-])n2CCO)cc1 | > 20 |
| C[S+]([O-])c1ccc(OCC2Cn3cc([N+](=O)[O-])nc3O2)cc1 (racemic) | 7.1 |

Test system: RAW264.7
Experiment: Cytotoxicity against mouse RAW264.7 cells assessed as inhibition of cell growth incubated for 72 hrs by MTS assay
Assay type: functional, cell-based
Settings: RAW264.7, 72 h
How it was run: (§3)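 Cells in DMEM + 10% heat-inactivated FBS with penicillin/streptomycin at 37 °C, 5% CO2. They were seeded at 1 × 10^4/well and incubated with a concentration series for 72 h at 37 °C. Viability was read by MTS/PMS assay at 490 nm and IC50 derived.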

| Compound | IC50 [µM] |
| --- | --- |
| Cn1c([N+](=O)[O-])cnc1COc1ccc([S+](C)[O-])cc1 (stereo not given) [FEXINIDAZOLE SULFOXIDE] | > 100 |
| CSc1ccc(CCc2ncc([N+](=O)[O-])n2CCO)cc1 | > 100 |
| C[S+]([O-])c1ccc(OCC2Cn3cc([N+](=O)[O-])nc3O2)cc1 (racemic) | > 100 |

Test system: not listed separately
Experiment: Cytotoxicity against mouse L929 cells assessed as inhibition of cell growth incubated for 72 hrs by MTS assay
Assay type: toxicity, cell-based
Settings: not given
How it was run: as §3

| Compound | IC50 at 72 h [µM] |
| --- | --- |
| Cn1c([N+](=O)[O-])cnc1COc1ccc([S+](C)[O-])cc1 (stereo not given) [FEXINIDAZOLE SULFOXIDE] | > 100 |
| CSc1ccc(CCc2ncc([N+](=O)[O-])n2CCO)cc1 | > 100 |
| C[S+]([O-])c1ccc(OCC2Cn3cc([N+](=O)[O-])nc3O2)cc1 (racemic) | > 100 |

Test system: not listed separately
Experiment: Hepatotoxicity against mouse TAMH cells assessed as reduction in cell viability at 125 uM incubated for 24 hrs by MTT assay
Assay type: toxicity, cell-based
Settings: not given
How it was run: as §2

| Compound | Activity [%] |
| --- | --- |
| C[S+]([O-])c1ccc(OCC2Cn3cc([N+](=O)[O-])nc3O2)cc1 (racemic) | 58 |

Target: T1, Voltage-gated inwardly rectifying potassium channel KCNH2 (Homo sapiens, UniProt Q12809)
Experiment: Inhibition of human ERG stably overexpressed in HEK293 cells assessed as remaining activity at 6 uM incubated for 30 mins by FLIPR assay
Assay type: toxicity, cell-based
Settings: hek293, 0.5 h, 6 µM
How it was run: (§4)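 HEK-293 cells stably expressing hERG, seeded at 60 000/well and grown 24 h. Compounds were added in DMSO (final 0.5%) and incubated 30 min in the dark. After 20 s baseline, Tl+ stimulus (3 mM) was added and fluorescence (ex 485/em 535 nm) recorded for 2.5 min.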

T1 sequence (Q12809 whole entry): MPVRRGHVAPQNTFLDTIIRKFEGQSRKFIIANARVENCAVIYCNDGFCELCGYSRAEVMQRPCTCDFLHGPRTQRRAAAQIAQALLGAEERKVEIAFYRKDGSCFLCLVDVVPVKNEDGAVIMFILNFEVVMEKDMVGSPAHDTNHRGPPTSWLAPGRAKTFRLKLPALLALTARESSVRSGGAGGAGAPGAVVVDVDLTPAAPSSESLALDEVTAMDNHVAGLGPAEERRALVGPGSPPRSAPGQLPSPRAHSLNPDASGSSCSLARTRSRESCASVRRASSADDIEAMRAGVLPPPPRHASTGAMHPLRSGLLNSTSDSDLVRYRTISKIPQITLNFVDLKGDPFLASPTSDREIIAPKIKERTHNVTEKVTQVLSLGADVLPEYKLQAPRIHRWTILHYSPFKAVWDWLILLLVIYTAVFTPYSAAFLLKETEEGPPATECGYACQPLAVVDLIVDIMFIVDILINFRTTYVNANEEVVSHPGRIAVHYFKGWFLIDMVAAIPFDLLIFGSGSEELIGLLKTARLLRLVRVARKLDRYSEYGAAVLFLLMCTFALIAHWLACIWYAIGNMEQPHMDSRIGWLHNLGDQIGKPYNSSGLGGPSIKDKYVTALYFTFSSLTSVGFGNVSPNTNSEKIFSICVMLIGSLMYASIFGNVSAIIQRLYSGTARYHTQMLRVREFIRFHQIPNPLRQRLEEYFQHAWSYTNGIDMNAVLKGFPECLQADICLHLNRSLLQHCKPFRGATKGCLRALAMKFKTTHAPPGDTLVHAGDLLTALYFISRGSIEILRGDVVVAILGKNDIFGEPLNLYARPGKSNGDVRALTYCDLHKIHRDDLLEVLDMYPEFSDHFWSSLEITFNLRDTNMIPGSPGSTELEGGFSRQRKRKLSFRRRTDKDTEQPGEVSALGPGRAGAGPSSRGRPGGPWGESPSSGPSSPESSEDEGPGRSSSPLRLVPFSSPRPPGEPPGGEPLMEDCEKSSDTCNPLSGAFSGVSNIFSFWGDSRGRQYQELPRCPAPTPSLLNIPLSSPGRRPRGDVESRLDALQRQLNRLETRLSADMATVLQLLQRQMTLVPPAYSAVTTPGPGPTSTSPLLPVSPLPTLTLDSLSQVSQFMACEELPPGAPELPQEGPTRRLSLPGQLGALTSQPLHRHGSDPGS

| Compound | inhibition (INH) |
| --- | --- |
| C[S+]([O-])c1ccc(OCC2Cn3cc([N+](=O)[O-])nc3O2)cc1 (racemic) | Not_active |

Target: T1, Voltage-gated inwardly rectifying potassium channel KCNH2
Experiment: Inhibition of human ERG stably overexpressed in HEK293 cells incubated for 30 mins by FLIPR assay
Assay type: toxicity, cell-based
Settings: human, hek293, 0.5 h; time 30 min

| Compound | IC25 [µM] |
| --- | --- |
| Cn1c([N+](=O)[O-])cnc1COc1ccc([S+](C)[O-])cc1 (stereo not given) [FEXINIDAZOLE SULFOXIDE] | > 100 |
| CSc1ccc(CCc2ncc([N+](=O)[O-])n2CCO)cc1 | 6 |
| C[S+]([O-])c1ccc(OCC2Cn3cc([N+](=O)[O-])nc3O2)cc1 (racemic) | 30.1 |

Test system: Leishmania donovani
Experiment: Antileishmanial activity against wild type Leishmania donovani HU3 promastigotes […] assessed as inhibition of parasite growth incubated for 72 hrs by automatic microtiter plate reader analysis
Assay type: functional, organism-based
Settings: not given

| Compound | IC50 [µM] |
| --- | --- |
| Cn1c([N+](=O)[O-])cnc1COc1ccc([S+](C)[O-])cc1 (stereo not given) [FEXINIDAZOLE SULFOXIDE] | 3.4 |
| CSc1ccc(CCc2ncc([N+](=O)[O-])n2CCO)cc1 | > 20 |
| C[S+]([O-])c1ccc(OCC2Cn3cc([N+](=O)[O-])nc3O2)cc1 (racemic) | 10.2 |

Test system: not listed separately
Experiment: Hepatotoxicity against mouse TAMH cells assessed as cell viability at 7.8 to 125 uM incubated for 24 to 48 hrs by MTT assay
Assay type: toxicity, cell-based
Settings: dose lower 7.8 µM, time lower 24 hrs, dose upper 125 µM, time upper 48 hrs, read-out: Activity
How it was run: as §2

| Compound | viability at up to 125 µM [%] |
| --- | --- |
| Cn1c([N+](=O)[O-])cnc1COc1ccc([S+](C)[O-])cc1 (stereo not given) [FEXINIDAZOLE SULFOXIDE] | > 50 |
| CSc1ccc(CCc2ncc([N+](=O)[O-])n2CCO)cc1 | > 50 |
| C[S+]([O-])c1ccc(OCC2Cn3cc([N+](=O)[O-])nc3O2)cc1 (racemic) | 56 |

Test system: Leishmania amazonensis
Experiment: Antileishmanial activity against wild type Leishmania amazonensis LV78 promastigotes […] assessed as inhibition of parasite growth incubated for 72 hrs by automatic microtiter plate reader analysis
Assay type: functional, organism-based
Settings: not given
How it was run: (§5)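 Promastigotes were grown in Schneider's medium (4 mM glutamine, gentamicin, 10% heat-inactivated FBS, pH 6.9, 27 °C). Cells were seeded at 1.5 × 10^5/well and exposed to a concentration series for 72 h at 27 °C.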

| Compound | IC50 [µM] |
| --- | --- |
| Cn1c([N+](=O)[O-])cnc1COc1ccc([S+](C)[O-])cc1 (stereo not given) [FEXINIDAZOLE SULFOXIDE] | 7.8 |
| CSc1ccc(CCc2ncc([N+](=O)[O-])n2CCO)cc1 | > 20 |
| C[S+]([O-])c1ccc(OCC2Cn3cc([N+](=O)[O-])nc3O2)cc1 (racemic) | > 20 |

Test system: Leishmania braziliensis
Experiment: Antileishmanial activity against wild type Leishmania braziliensis UA847 promastigotes […] assessed as inhibition of parasite growth incubated for 72 hrs by automatic microtiter plate reader analysis
Assay type: functional, organism-based
Settings: not given
How it was run: as §5

| Compound | IC50 [µM] |
| --- | --- |
| Cn1c([N+](=O)[O-])cnc1COc1ccc([S+](C)[O-])cc1 (stereo not given) [FEXINIDAZOLE SULFOXIDE] | 4.3 |
| CSc1ccc(CCc2ncc([N+](=O)[O-])n2CCO)cc1 | > 20 |
| C[S+]([O-])c1ccc(OCC2Cn3cc([N+](=O)[O-])nc3O2)cc1 (racemic) | > 20 |

Target: hERG (KCNH2) (Homo sapiens, UniProt Q12809)
Experiment: (§6) Inhibition of human ERG stably overexpressed in HEK293 cells at 100 uM incubated for 30 mins by FLIPR assay
Assay type: toxicity, cell-based
Settings: HEK293 cells stably overexpressing hERG
How it was run: as §4

Sequence of hERG (KCNH2) (Q12809 whole entry): as above

| Compound | inhibition at 0.5 h, 100 µM [%] |
| --- | --- |
| CSc1ccc(CCc2ncc([N+](=O)[O-])n2CCO)cc1 | 100 |

Target: T1, Voltage-gated inwardly rectifying potassium channel KCNH2
Experiment: as §6
Assay type: toxicity, cell-based
Settings: hek293, 0.5 h, 100 µM
How it was run: as §4

| Compound | inhibition (INH) |
| --- | --- |
| Cn1c([N+](=O)[O-])cnc1COc1ccc([S+](C)[O-])cc1 (stereo not given) [FEXINIDAZOLE SULFOXIDE] | Not_active |

Test system: Leishmania major
Experiment: Antileishmanial activity against wild type Leishmania major FV1 promastigotes […] assessed as inhibition of parasite growth incubated for 72 hrs by automatic microtiter plate reader analysis
Assay type: functional, organism-based
Settings: not given
How it was run: as §5

| Compound | IC50 [µM] |
| --- | --- |
| Cn1c([N+](=O)[O-])cnc1COc1ccc([S+](C)[O-])cc1 (stereo not given) [FEXINIDAZOLE SULFOXIDE] | 1.4 |
| CSc1ccc(CCc2ncc([N+](=O)[O-])n2CCO)cc1 | > 20 |
| C[S+]([O-])c1ccc(OCC2Cn3cc([N+](=O)[O-])nc3O2)cc1 (racemic) | > 20 |

Test system: not listed separately
Experiment: Hepatotoxicity against human HepG2 cells assessed as cell viability at 125 uM incubated for 48 hrs by MTT assay
Assay type: toxicity, cell-based
Settings: hepg2, 48 h, 125 µM
How it was run: as §1

| Compound | Activity |
| --- | --- |
| Cn1c([N+](=O)[O-])cnc1COc1ccc([S+](C)[O-])cc1 (stereo not given) [FEXINIDAZOLE SULFOXIDE] | Non-toxic |
